Test [1] has as its system Cavia porcellus. Briefly: Percent protection against histamine-induced bronchoconstriction in conscious guinea pig. The arrangement: concentration or dose not given beside the values. The format is functional.
The species named for test [2] is Cavia porcellus. As to the kind of experiment: Relative spasmogenic potency in an in vitro guinea pig uteri assay. Format: functional.
Test [3] has as its system Cavia porcellus. Briefly: Relative ability to cause abortion in conscious guinea pigs compared to PGE-2. The format is functional.
Test [4] concerns Rattus norvegicus. Briefly: Relative potency (50 ug/kg) for inhibition of pentagastrin-stimulated gastric acid secretion in anesthetized rats. Format: functional, Stomach.
Test [5] concerns Canis familiaris. Briefly: Compound versus PGE-2 (0.1 ug/kg, iv) was tested for effects on blood pressure in anesthetized dogs. Format: functional, Canis lupus familiaris. In a few lines:
(§1)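 Anesthetized dogs responsive to PGE2 (at least two per compound); iv dosing. Blood pressure threshold dose expressed relative to PGE2 reference at 0.1 μg/kg iv; direction noted as depressor (−) or pressor (+).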

In test [6] the test system is Mus musculus. As to the kind of experiment: Relative potency of compound versus PGE-2 (0.3-3.0mg/mL, iv) for induction of diarrhoea in conscious mice; NE = no effect at one tenth the minimum effective dose for PGE-2. The format is functional, organism-based.
The test system of test [7] is Canis familiaris. As to the kind of experiment: Compound versus PGE-2 (0.1 ug/kg, iv) was tested for effects on blood pressure in anesthetized dogs; Depressor. The format is functional, Canis lupus familiaris. Put shortly:
as §1

For test [8], the system named is Mus musculus. As to the kind of experiment: Relative potency of compound versus PGE-2 (0.3-3.0mg/mL, iv)for induction of diarrhoea in conscious mice. The format is functional. In a few lines: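 Groups of six conscious mice, iv. Relative potency was estimated from concentration-response curves for diarrhea induction against PGE2 given at 0.3–3.0 mg/kg iv.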
The test system of test [9] is Mus musculus. As to the kind of experiment: Relative potency of compound versus PGE-2 (0.3-3.0mg/mL, iv) for induction of diarrhoea in conscious mice; Depressor. Format: functional.
Test [10] deals with Canis familiaris. Briefly: Compound versus PGE-2 (0.1 ug/kg, iv) was tested for effects on blood pressure in anesthetized dogs; Pressor. Format: functional, Canis lupus familiaris. Put shortly: as §1
The subject of test [11] is Mus musculus. As to the kind of experiment: Relative potency of compound versus PGE-2 (0.3-3.0mg/mL, iv) for induction of diarrhoea in conscious mice; NE = no effect at 10 times the ED50 for PGE-2. Format: functional, organism-based.

`CS(=O)(=O)NC(=O)CCC/C=C\C[C@H]1C(=O)C[C@@H](O)C1/C=C/[C@@H](O)COc1cccc(Cl)c1` (stereo not given in full) showed a Protection in test [1] of 28%. The Relative potency in test [2] is given as 46; in test [3], 1000; in test [4], 140.
On to `CS(=O)(=O)NC(=O)CCC/C=C\C[C@H]1C(=O)C[C@@H](O)C1/C=C/[C@@H](O)COc1cccs1` (stereo not given in full), for which the Relative potency was found to be 0.5 in test [5], 50 in test [2] and 300 in test [3]. In test [1], this compound yielded a Protection of 28%.
On to `CS(=O)(=O)NC(=O)CCC/C=C\C[C@H]1C(=O)C[C@@H](O)C1/C=C/[C@@H](O)COc1cccc(C(F)(F)F)c1` (stereo not given in full), for which the Relative potency in [5] was below 0.5; in test [2] it was 0.5; in test [6], “No effect”; in test [3], below 100. In [1], this compound registered a Protection of 16%.
In the case of `CS(=O)(=O)NC(=O)CCC/C=C\C[C@H]1C(=O)C[C@@H](O)C1/C=C/[C@@H](O)COc1ccc(Cl)cc1` (stereo not given in full), in [1], the Protection came to 9%. Besides, the Relative potency is 90 in [2], 0.5 in test [7], 10000 in test [3] and 1200 in test [4].
With `COc1ccc(OC[C@H](O)/C=C/C2[C@H](O)CC(=O)[C@@H]2C/C=C\CCCC(=O)NS(C)(=O)=O)cc1` (stereo not given in full), the Relative potency in test [5] is below 0.5; in [2] it was 10; in test [3], below 1000; in test [4] it was 600. This compound also registered a Protection in [1] of 13%.
Turning to `CCCCC(C)(C)[C@H](O)/C=C/C1[C@H](O)CC(=O)[C@@H]1C/C=C\CCCC(=O)O` (stereo not given in full), the Protection in test [1] was 41%. The Relative potency in test [2] is recorded as 33; in test [3] it was below 100; in test [8] it was 5300; in [4], 400. Further, the Relative threshold dose in [7] was determined as 10.
In the case of `CS(=O)(=O)NC(=O)CCC/C=C\C[C@H]1C(=O)C[C@@H](O)C1/C=C/[C@@H](O)COc1ccc(F)cc1` (stereo not given in full), in test [1], the Protection was 3%. The figures for the Relative potency in test [2] and in test [3] were 120 and 3000, respectively.
In turn, `Cc1cccc(OC[C@H](O)/C=C/C2[C@H](O)CC(=O)[C@@H]2C/C=C\CCCC(=O)NS(C)(=O)=O)c1` (stereo not given in full) came in with a Protection in test [1] of 44%. For the same compound, the Relative potency is 4 in [2]; “No effect” in test [6]; 0.5 in [7]; below 1000 in test [3]; 125 in test [4].
In test [1], `CCS(=O)(=O)NC(=O)CCC/C=C\C[C@H]1C(=O)C[C@@H](O)C1/C=C/[C@@H](O)COc1ccccc1` (stereo not given in full) showed a Protection of 9%. Further, the Relative potency in test [2] was 85; in [7], 1; in [3], 3000.
Regarding `CS(=O)(=O)NC(=O)CCC/C=C\C[C@H]1C(=O)C[C@@H](O)C1/C=C/[C@@H](O)CCc1ccccc1` (stereo not given in full), the Relative potency in test [5] is listed as 2.5; in [9], 2.5; in test [2], 75; in [3] it was below 100. Also, in test [1], the Protection came to 0%.
As for `CCCCC[C@H](O)/C=C/[C@H]1[C@H](O)CC(=O)[C@@H]1C/C=C\CCCC(=O)O` [DINOPROSTONE], the Protection in test [1] stood at 100%. Besides, the Relative potency in test [2], in test [3], in test [8] and in test [4] was 100 each time.
In turn, `CS(=O)(=O)NC(=O)CCC/C=C\CC1=C(/C=C/[C@@H](O)COc2ccccc2)CCC1=O` displayed a Protection in [1] of 0%. Moreover, the Relative potency is reported as 1.2 in test [2], below 100 in test [3], 60 in test [8] and 80 in test [4]. This compound displayed a Relative threshold dose in [10] of 10.
In turn, `O=C(O)CCC/C=C\C[C@H]1C(=O)C[C@@H](O)C1/C=C/[C@@H](O)COc1ccccc1` (stereo not given in full) gave a Protection in test [1] of 9%. Also, the Relative potency in [2] came out at 75; in test [3], 300; in test [8] it was 150; in test [4], 530. Moreover, in test [7], the Relative threshold dose is 10.
Compound `CS(=O)(=O)NC(=O)CCC/C=C\C[C@H]1C(=O)C=CC1/C=C/[C@@H](O)COc1ccccc1` (stereo not given in full) registered a Protection in test [1] of 9%. Besides, the Relative potency in [2] is reported as 0.2; in test [3], below 100; in test [8], 10; in [4], 200. Moreover, the Relative threshold dose in test [7] came to 2.5.
Regarding `COc1cccc(OC[C@H](O)/C=C/C2[C@H](O)CC(=O)[C@@H]2C/C=C\CCCC(=O)NS(C)(=O)=O)c1` (stereo not given in full), the Relative potency in test [5] was below 0.5; in test [11], “No effect”; in [2], 1; in test [3], below 1000; in test [4] it was 0. Further, the Protection in test [1] worked out at 25%.
Turning to `CS(=O)(=O)NC(=O)CCC/C=C\C[C@@H]1C(/C=C/[C@@H](O)COc2ccccc2)[C@H](O)C[C@@H]1O` (stereo not given in full), the figures for the Relative potency in [5], in test [2] and in test [3] were 10, 10 and 1000, respectively. The compound also yielded a Protection in [1] of 3%.
Turning to `O=C(CCC/C=C\C[C@H]1C(=O)C[C@@H](O)C1/C=C/[C@@H](O)COc1ccccc1)NS(=O)(=O)c1ccccc1` (stereo not given in full), the Relative potency in test [5] was below 0.5; in test [2], 5; in test [3], 1000; in test [4], 370. Further, in test [1], the Protection worked out at 13%.
In the case of `CS(=O)(=O)NC(=O)CCC/C=C\C[C@H]1C(=O)C[C@@H](O)[C@@H]1/C=C/[C@@H](O)COc1ccccc1` [SULPROSTONE], the Protection in [1] is 10%. Besides, the Relative potency is 115 in test [2], 0.5 in test [7], 3000 in test [3] and 450 in test [4].
